Measured values from ChEMBL document CHEMBL1144718, “Novel 3-aroylpyrazolo[5,1-c][1,2,4]benzotriazine 5-oxides 8-substituted, ligands at GABAA/benzodiazepine receptor complex: synthesis, pharmacological and molecular modeling studies” (Bioorg Med Chem, 2008).
The source made the active and inactive calls. The rule behind the calls is not given here.

Key:
[1] = Displacement of [3H]flumazenil from GABAA/BzR complex in bovine cerebral cortex membrane; assay type: cell membranes, Bos taurus
Summary of the method: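 Bovine cerebral cortex membranes in 50 mM Tris-citrate pH 7.4 incubated with [3H]Ro15-1788 (1–2 nM) for 1 h at 4 °C to equilibrium; nonspecific binding with 10^-5 M diazepam; DMSO ≤1%. Ki from ≥6 concentrations (10^-9–10^-5 M) by curve fitting and Cheng–Prusoff; percent inhibition at 10 µM; five determinations, triplicate.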

Mus musculus [2] = assay: Effect on motor coordination in CD1 Albino mouse assessed as number of falls in 30 secs at 30 mg/kg, po after 30 mins by rotarod test relative to control; assay type: functional
Summary of the method: (§1)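 Rota-rod at 16 rpm in male CD-1 mice after po dosing in 1% CMC; number of falls in 30 s counted at 15, 30, 45 and 60 min post-administration.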

Mus musculus [3] = assay: Anticonvulsant activity against pentylenetetrazole-induced seizure in CD1 Albino mouse assessed as convulsant latency at 3 mg/kg, po after 30 mins; assay type: functional
Summary of the method: (§2)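 Male CD-1 mice (22–24 g), compound suspended in 1% CMC (sonicated) given po in 10 ml/kg; 30 min later PTZ 90 mg/kg sc (in saline). Latency (s) to shock and to convulsions recorded; clonic generalized convulsions counted over 30 min.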

Mus musculus [4] = assay: Effect on motor coordination in CD1 Albino mouse assessed as number of falls in 30 secs at 10 mg/kg, po after 30 mins by rotarod test relative to control; assay type: functional; summary of the method: as §1
Mus musculus [5] = assay: Sedative activity in CD1 albino mouse assessed as reduction of curiosity at 3 mg/kg, po after 30 mins by hole-board test; assay type: functional, organism-based; set-up: dose 3 mg/kg
Summary of the method: (§3)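 Hole-board: male CD-1 mice given compound po (1% CMC) and placed individually on the board 30 min later, free to explore panel and holes for 5 min; spontaneous motility and exploration (panel and hole movements) scored.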

Mus musculus [6] = assay: Anticonvulsant activity against pentylenetetrazole-induced seizure in CD1 Albino mouse assessed as convulsant latency at 10 mg/kg, po after 30 mins; assay type: functional; summary of the method: as §2
Mus musculus [7] = assay: Sedative activity in CD1 albino mouse assessed as reduction of curiosity at 30 mg/kg, po after 30 mins by hole-board test; assay type: functional, organism-based; set-up: dose 30 mg/kg; summary of the method: as §3
Mus musculus [8] = assay: Effect on motor coordination in CD1 Albino mouse assessed as number of falls in 30 secs at 3 mg/kg, po after 30 mins by rotarod test; assay type: functional; summary of the method: as §1
Mus musculus [9] = assay: Sedative activity in CD1 albino mouse assessed as reduction of spontaneous motility at 3 mg/kg, ip after 20 mins by hole-board test; assay type: functional, organism-based; set-up: dose 3 mg/kg
Summary of the method: (§4)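 Hole-board test in male CD-1 mice (22–24 g) after an ip dose in saline (10 ml/kg). Each mouse explored the panel and holes alone for 5 min. Spontaneous motility was scored as panel movements and curiosity as exploration of the holes.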

Mus musculus [10] = assay: Anticonvulsant activity against pentylenetetrazole-induced seizure in CD1 Albino mouse assessed as shock latency at 1 mg/kg, ip after 20 mins; assay type: functional, organism-based; set-up: dose 1 mg/kg
Summary of the method: (§5)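 In male CD-1 mice (22–24 g), drug in saline was given ip at 10 ml/kg; the test ran 20 min later. PTZ 90 mg/kg sc was the convulsant. Latency (s) to shock and to convulsions was scored, and clonic generalized convulsions were counted over 30 min. Significance was set at P < 0.05 versus controls.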

Mus musculus [11] = assay: Anticonvulsant activity against pentylenetetrazole-induced seizure in CD1 Albino mouse assessed as convulsant latency at 1 mg/kg, ip after 20 mins; assay type: functional, organism-based; set-up: dose 1 mg/kg; summary of the method: as §5
Mus musculus [12] = assay: Amnesic activity in CD1 albino mouse at 1 mg/kg, ip; assay type: functional, organism-based; set-up: dose 1 mg/kg
Summary of the method: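 Male CD-1 mice (22–24 g) given drug ip in 0.9% saline at 10 ml/kg. Passive-avoidance training followed treatment, and retention was tested 24 h later. Read-out was latency to enter the dark compartment in both sessions, capped at 60 s (training) and 180 s (retention). Means ± SEM of 15–18 mice.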

Mus musculus [13] = assay: Sedative activity in CD1 albino mouse assessed as reduction of curiosity at 3 mg/kg, ip after 20 mins by hole-board test; assay type: functional, organism-based; set-up: dose 3 mg/kg; summary of the method: as §4

SMILES	Ki [1] [nM]	other results
CC(=O)c1cnn2c1n[n+]([O-])c1ccc(Oc3ccccc3)cc12	53	–
CCOc1ccc2c(c1)n1ncc(C(C)=O)c1n[n+]2[O-]	902	–
Cn1cccc1C(=O)c1cnn2c1n[n+]([O-])c1ccc(Cl)cc12	5200	–
CCOc1ccc2c(c1)n1ncc(C(=O)c3ccc[nH]3)c1n[n+]2[O-]	1840	–
O=C(c1ccco1)c1cnn2c1n[n+]([O-])c1ccc(Cl)cc12	72	–
CCOc1ccc2c(c1)n1ncc(C(=O)c3cccn3C)c1n[n+]2[O-]	819	–
CCOc1ccc2c(c1)n1ncc(C(=O)c3ccco3)c1n[n+]2[O-]	28	Activity (Mus musculus [2]): 0.6 count; Activity (Mus musculus [3]): 328.5 s; Activity (Mus musculus [4]): 0.8 count; Activity (Mus musculus [5]): Active; Activity (Mus musculus [6]): 488.2 s; Activity (Mus musculus [7]): Active; Activity (Mus musculus [8]): 0.6 count
COc1ccc(C(=O)c2cnn3c2n[n+]([O-])c2ccc(Cl)cc23)cc1	1240	–
CN1C(=O)CN=C(c2ccccc2)c2cc(Cl)ccc21 [DIAZEPAM]	10	Activity (Mus musculus [9]): Active; Activity (Mus musculus [10]): inactive; Activity (Mus musculus [11]): inactive; Activity (Mus musculus [12]): Active; Activity (Mus musculus [13]): Active
O=C(c1ccccc1)c1cnn2c1n[n+]([O-])c1ccc(Cl)cc12	3490	–
Cn1ccc(C(=O)c2cnn3c2n[n+]([O-])c2ccc(Cl)cc23)c1	380	–
O=C(c1ccco1)c1cnn2c1n[n+]([O-])c1ccc(OCc3ccccc3)cc12	1.4	–
O=C(c1ccc[nH]1)c1cnn2c1nnc1ccc(Cl)cc12	1940	–
CC(=O)c1cnn2c1n[n+]([O-])c1ccc(Cl)cc12	551	–
O=C(c1cccs1)c1cnn2c1nnc1ccc(Oc3ccccc3)cc12	14.7	–
